Entries after “also recorded” stand apart in the source; their conditions may differ.
What was measured:
[1] = non-acetylated form; ref [28]; cited from earlier work
[2] = target: holo-CaM (Ca-bound human calmodulin) (Homo sapiens, UniProt P0DP23); experiment: NMR titration; conditions: compared with literature membrane binding, [55], [56]
Method in brief: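 Human CaM was expressed in E. coli and purified, ¹⁵N-labelled, holo form, held constant at 100 μM. It was titrated with N-acetylated α-syn, as the 1–19 peptide or the full-length protein, in 50 mM MES, 100 mM NaCl, 3 mM CaCl₂, pH 6.4, 5% D₂O. Amide shifts were read by ¹⁵N HSQC at 800 MHz, 310 K. Ten amides were scaled to one reference residue and fitted globally to a two-state 1:1 model.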

[3] = ref [36]; cited from earlier work
CaM = conditions: non-acetylated α-syn, cited from earlier work
apo-CaM = conditions: non-acetylated α-syn; ref [28], [29]; cited from earlier work

- binding constant to holo-CaM relative to membranes containing anionic lipids [2]: comparable
Substance: α-syn: Full-length non-acetylated α-syn expressed in E. coli
- competition of CaM with membrane for α-syn binding [1]: CaM can compete with the membrane for α-syn binding
- affinity for negatively charged membranes, effect of N-terminal acetylation [3]: N-terminal acetylation increases its affinity for negatively charged membranes
- binding affinity (two earlier studies) (CaM; ref [28], [29]): submicromolar range
- Kd (CaM; read-out: dissociation constant (later study), ref [30]): ~10 µM
- interaction with apo-CaM in earlier studies (apo-CaM): There is disagreement whether apo-CaM can interact with α-syn; also recorded: one report seeing interaction only in the presence of calcium-bound (holo-) CaM whereas the other observed little difference between the two forms
